Reference: ChEMBL document CHEMBL1955778, “Design and synthesis of novel 7-aminoquinazoline derivatives: antitumor and anticonvulsant activities” (Bioorg Med Chem Lett, 2012)

Assays:
UACC-62 = experiment: Growth inhibition of human UACC62 cells at 10 uM relative to control; assay type: functional; conditions: read-out: GI
Method in brief: (§1)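 Single-dose screen across the 60-cell-line human tumor panel at 10 μM. Growth inhibition is reported as a percentage, taken as 100 minus the % growth relative to untreated control.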

MDA-MB-435 = experiment: Growth inhibition of human MDA-MB-435 cells at 10 uM relative to control; assay type: functional; conditions: read-out: GI
Method in brief: (§2)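 Each cell line in a 60-line human tumour panel exposed to one 10 μM concentration. Growth inhibition percentage computed as 100 minus the percentage activity relative to control.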

U-251 = experiment: Growth inhibition of human U251 cells at 10 uM relative to control; assay type: functional; conditions: read-out: GI; method in brief: as §1
LOX IMVI = experiment: Growth inhibition of human LOXIMVI cells at 10 uM relative to control; assay type: functional; conditions: read-out: GI; method in brief: as §2
SF-295 = experiment: Growth inhibition of human SF295 cells at 10 uM relative to control; assay type: functional; conditions: read-out: GI; method in brief: as §2
HT-29 = experiment: Growth inhibition of human HT-29 cells at 10 uM relative to control; assay type: functional; conditions: read-out: GI; method in brief: as §2
EKVX = experiment: Growth inhibition of human EKVX cells at 10 uM relative to control; assay type: functional; conditions: read-out: GI; method in brief: as §2
RPMI-8226 = experiment: Growth inhibition of human RPMI8226 cells at 10 uM relative to control; assay type: functional; conditions: read-out: GI; method in brief: as §2
SR = experiment: Growth inhibition of human SR cells at 10 uM relative to control; assay type: functional; conditions: read-out: GI; method in brief: as §1
MOLT-4 = experiment: Growth inhibition of human MOLT4 cells at 10 uM relative to control; assay type: functional; conditions: read-out: GI; method in brief: as §2
K562 = experiment: Growth inhibition of human K562 cells at 10 uM relative to control; assay type: functional; conditions: read-out: GI; method in brief: as §2
CCRF-CEM = experiment: Growth inhibition of human CCRF-CEM cells at 10 uM relative to control; assay type: functional; conditions: read-out: GI; method in brief: as §2
HL-60(TB) = experiment: Growth inhibition of human HL-60(TB) cells at 10 uM relative to control; assay type: functional; conditions: read-out: GI
Method in brief: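 Single-dose screen at 10 μM across the 60-cell-line tumour panel. Percent growth inhibition = 100 minus percent growth activity relative to untreated control.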

T47D = experiment: Growth inhibition of human T47D cells at 10 uM relative to control; assay type: functional; conditions: read-out: GI; method in brief: as §1
BT-549 = experiment: Growth inhibition of human BT549 cells at 10 uM relative to control; assay type: functional; conditions: read-out: GI; method in brief: as §2
A498 = experiment: Growth inhibition of human A498 cells at 10 uM relative to control; assay type: functional; conditions: read-out: GI; method in brief: as §2
Mus musculus [1] = species on record: Mus musculus; experiment: Protective index, ratio of TD50 for mouse to ED50 for pentylenetetrazol-induced seizure in mouse; assay type: functional
Method in brief: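 Mice. Index is TD50/ED50. TD50 is the dose causing minimal neurological toxicity in 50% of mice in the Chimney test. ED50 is the dose protecting 50% of mice against pentylenetetrazole-induced seizures. Both are estimated from testing at several doses.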

[2] = Toxicity in ip dose mouse assessed as mortality; assay type: organism-based; conditions: in vivo
Method in brief: (§3)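 In mice, LD50 is the dose causing 50% mortality. ED50 is the dose protecting 50% of mice against pentylenetetrazole-induced seizures. Therapeutic index = LD50/ED50.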

[3] = Therapeutic index, ratio of LD50 for mouse to ED50 for pentylenetetrazol-induced seizure in mouse; assay type: organism-based; conditions: in vivo, read-out: Ratio LD50/ED50; method in brief: as §3
[4] = Neurotoxicity in ip dosed mouse assessed as impaired motor coordination administered 30 mins prior to test by chimney test; assay type: toxicity, organism-based; conditions: in vivo
Method in brief: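 Mice, Chimney test. TD50 is the dose that produces minimal neurological toxicity (impaired motor coordination) in 50% of animals, estimated from testing at several doses.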

Mus musculus [5] = experiment: Anticonvulsant activity in ip dosed mouse assessed as protection against pentylenetetrazol-induced seizure administered 30 min prior to pentylenetetrazol-challenge measured after 60 mins; assay type: functional
Method in brief: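 Mice received several doses for quantification. ED50 taken as the dose protecting 50% of mice against pentylenetetrazol-induced seizures.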

Mus musculus [6] = experiment: Anticonvulsant activity in mouse assessed as protection against maximal electroshock-induced seizure at 1 mmol/kg, ip administered 30 min prior to maximal electroshock-challenge measured after 60 mins relative to control; assay type: functional
Mus musculus [7] = experiment: Anticonvulsant activity in mouse assessed as protection against picrotoxin-induced seizure at 1 mmol/kg, ip administered 30 min prior to picrotoxin-challenge measured after 60 mins relative to control; assay type: functional
Mus musculus [8] = experiment: Anticonvulsant activity in mouse assessed as protection against strychnine-induced seizure at 1 mmol/kg, ip administered 30 min prior to strychnine-challenge measured after 60 mins relative to control; assay type: functional
Mus musculus [9] = experiment: Anticonvulsant activity in mouse assessed as protection against pentylenetetrazol-induced seizure at 1 mmol/kg, ip administered 30 min prior to pentylenetetrazol-challenge measured after 60 mins relative to control; assay type: functional
OVCAR-8 = experiment: Growth inhibition of human OVCAR8 cells at 10 uM relative to control; assay type: functional; conditions: read-out: GI; method in brief: as §2
SK-MEL-28 = experiment: Growth inhibition of human SK-MEL-28 cells at 10 uM relative to control; assay type: functional; conditions: read-out: GI; method in brief: as §2
SNB-19 = experiment: Growth inhibition of human SNB19 cells at 10 uM relative to control; assay type: functional; conditions: read-out: GI; method in brief: as §1
SNB-75 = experiment: Growth inhibition of human SNB75 cells at 10 uM relative to control; assay type: functional; conditions: read-out: GI; method in brief: as §1
SF-539 = experiment: Growth inhibition of human SF539 cells at 10 uM relative to control; assay type: functional; conditions: read-out: GI; method in brief: as §2
HCT-116 = experiment: Growth inhibition of human HCT116 cells at 10 uM relative to control; assay type: functional; conditions: read-out: GI; method in brief: as §2
HCC 2998 = experiment: Growth inhibition of human HCC2998 cells at 10 uM relative to control; assay type: functional; conditions: read-out: GI; method in brief: as §2
NCI-H522 = experiment: Growth inhibition of human NCI-H522 cells at 10 uM relative to control; assay type: functional; conditions: read-out: GI; method in brief: as §2
NCI-H23 = experiment: Growth inhibition of human NCI-H23 cells at 10 uM relative to control; assay type: functional; conditions: read-out: GI; method in brief: as §2
NCI-H226 = experiment: Growth inhibition of human NCI-H226 cells at 10 uM relative to control; assay type: functional; conditions: read-out: GI; method in brief: as §2
A549 = experiment: Growth inhibition of human A549 cells at 10 uM relative to control; assay type: functional; conditions: read-out: GI; method in brief: as §2
[10] = Growth inhibition of human Hs 578T cells at 10 uM relative to control; assay type: functional; conditions: read-out: GI; method in brief: as §2
PC-3 = experiment: Growth inhibition of human PC3 cells at 10 uM relative to control; assay type: functional; conditions: read-out: GI; method in brief: as §2
UO-31 = experiment: Growth inhibition of human UO31 cells at 10 uM relative to control; assay type: functional; conditions: read-out: GI; method in brief: as §1
CAKI-1 = experiment: Growth inhibition of human CAKI-1 cells at 10 uM relative to control; assay type: functional; conditions: read-out: GI; method in brief: as §2

Structure (SMILES): Cc1ccccc1-n1c(C)nc2cc(NC(=O)c3cccs3)ccc2c1=O
- inhibition of growth at 10 µM (UACC-62): 8%
- inhibition of growth at 10 µM (MDA-MB-435): 6%
- inhibition of growth at 10 µM (U-251): 12%
- inhibition of growth at 10 µM (LOX IMVI): 4.2%
- inhibition of growth at 10 µM (SF-295): 6%
- inhibition of growth at 10 µM (HT-29): 11%
- inhibition of growth at 10 µM (EKVX): 11%
- inhibition of growth at 10 µM (RPMI-8226): 8%
- inhibition of growth at 10 µM (SR): 21%
- inhibition of growth at 10 µM (MOLT-4): 25.6%
- inhibition of growth at 10 µM (K562): 12.8%
- inhibition of growth at 10 µM (CCRF-CEM): 12.2%
- inhibition of growth at 10 µM (HL-60(TB)): 19.2%
- inhibition of growth at 10 µM (T47D): 7.8%
- inhibition of growth at 10 µM (BT-549): 8%
- inhibition of growth at 10 µM (A498): 9%

Structure (SMILES): Cc1ccccc1-n1c(C)nc2cc(/N=C/c3ccc(F)cc3)ccc2c1=O
- Ratio TD50/ED50 (Mus musculus [1]): 3
- LD50 [2]: 1710 µmol/kg
- selectivity ratio [3]: 5.5
- TD50 at 0.5 h [4]: 930 µmol/kg
- ED50 (Mus musculus [5]): 310 µmol/kg
- Activity (Mus musculus [6]): 100%
- Activity (Mus musculus [7]): 75%
- Activity (Mus musculus [8]): 0%
- Activity (Mus musculus [9]): 100%

Structure (SMILES): Cc1ccccc1-n1c(C)nc2cc(NS(=O)(=O)c3ccccc3)ccc2c1=O
- inhibition of growth at 10 µM (OVCAR-8): 5.4%
- inhibition of growth at 10 µM (UACC-62): 9%
- inhibition of growth at 10 µM (SK-MEL-28): 2.4%
- inhibition of growth at 10 µM (U-251): 4%
- inhibition of growth at 10 µM (SNB-19): 4%
- inhibition of growth at 10 µM (SNB-75): 14.8%
- inhibition of growth at 10 µM (SF-295): 9%
- inhibition of growth at 10 µM (SF-539): 4%
- inhibition of growth at 10 µM (HT-29): 3%
- inhibition of growth at 10 µM (HCT-116): 4%
- inhibition of growth at 10 µM (HCC 2998): 4%
- inhibition of growth at 10 µM (NCI-H522): 2.2%
- inhibition of growth at 10 µM (NCI-H23): 5.2%
- inhibition of growth at 10 µM (NCI-H226): 2.5%
- inhibition of growth at 10 µM (A549): 5%
- inhibition of growth at 10 µM (EKVX): 14.3%
- inhibition of growth at 10 µM (RPMI-8226): 12%
- inhibition of growth at 10 µM (MOLT-4): 12.2%
- inhibition of growth at 10 µM (K562): 10%
- inhibition of growth at 10 µM (CCRF-CEM): 13%
- inhibition of growth at 10 µM (HL-60(TB)): 4%
- inhibition of growth at 10 µM [10]: 3.2%
- inhibition of growth at 10 µM (PC-3): 8%
- inhibition of growth at 10 µM (UO-31): 13.6%
- inhibition of growth at 10 µM (CAKI-1): 4%
- inhibition of growth at 10 µM (A498): 8%
